ChEMBL document CHEMBL1800036, “A novel HDAC inhibitor with a hydroxy-pyrimidine scaffold” (Bioorg Med Chem Lett, 2011)
Activity calls are given as the source filed them. No cut-off for these calls is given here.

Assays:
Histone deacetylase 9 = Histone deacetylase 9 (Homo sapiens, UniProt Q9UKV0); test: Inhibition of recombinant HDAC9 assessed as inhibition of fluorogenic aminocoumarin release from substrate by trypsin-coupled biochemical assay
Outline: (§1)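 Trypsin-coupled fluorogenic assay. Substrate is an acetylated lysine tripeptide amide-linked to aminocoumarin (AMC). HDAC deacetylation allows trypsin to release AMC, and the fluorescence increase is read. Compound was tested at various concentrations and normalized to a DMSO control. IC50 was derived by non-linear regression fit.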

Histone deacetylase 5 = Histone deacetylase 5 (Homo sapiens, UniProt Q9UQL6); test: Inhibition of recombinant HDAC5 assessed as inhibition of fluorogenic aminocoumarin release from substrate by trypsin-coupled biochemical assay; outline: as §1
Histone deacetylase 2 [1] = target: T1, Histone deacetylase 2 (Homo sapiens, UniProt Q92769); test: Inhibition of recombinant HDAC2 assessed as inhibition of fluorogenic aminocoumarin release from substrate by trypsin-coupled biochemical assay
Histone deacetylase 4 = Histone deacetylase 4 (Homo sapiens, UniProt P56524); test: Inhibition of recombinant HDAC4 assessed as inhibition of fluorogenic aminocoumarin release from substrate by trypsin-coupled biochemical assay; outline: as §1
Histone deacetylase 2 [2] = target: T1, Histone deacetylase 2; test: Competitive inhibition of HDAC2 active site at 1 to 100 uM by Lineweaver-Burk plot
Outline: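 Lysine-deacetylation inhibition mode on HDAC2. Several inhibitor concentrations were tested with substrate at 10 times above and below the HDAC2 Km. The trypsin-coupled AMC fluorescence read-out was analysed by Lineweaver-Burk plot.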

Histone deacetylase 8 = target: T2, Histone deacetylase 8 (Homo sapiens, UniProt Q9BY41); test: Inhibition of recombinant HDAC8 assessed as inhibition of fluorogenic aminocoumarin release from substrate by trypsin-coupled biochemical assay; outline: as §1
T2 sequence (Q9BY41 whole entry): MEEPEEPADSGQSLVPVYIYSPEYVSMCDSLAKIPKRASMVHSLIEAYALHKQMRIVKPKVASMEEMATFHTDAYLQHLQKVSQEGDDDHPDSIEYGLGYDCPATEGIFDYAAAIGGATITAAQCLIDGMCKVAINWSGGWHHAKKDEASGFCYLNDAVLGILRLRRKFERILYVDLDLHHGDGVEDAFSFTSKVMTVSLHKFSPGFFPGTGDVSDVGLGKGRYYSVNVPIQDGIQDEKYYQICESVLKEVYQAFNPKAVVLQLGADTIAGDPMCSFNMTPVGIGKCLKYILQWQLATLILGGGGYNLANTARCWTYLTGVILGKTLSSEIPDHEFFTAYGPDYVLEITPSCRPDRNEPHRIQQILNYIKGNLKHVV

[3] = target: T3, Protein deacetylase HDAC6 (Homo sapiens, UniProt Q9UBN7); test: Inhibition of recombinant HDAC6 assessed as inhibition of fluorogenic aminocoumarin release from substrate by trypsin-coupled biochemical assay; outline: as §1
T3 sequence (Q9UBN7 whole entry): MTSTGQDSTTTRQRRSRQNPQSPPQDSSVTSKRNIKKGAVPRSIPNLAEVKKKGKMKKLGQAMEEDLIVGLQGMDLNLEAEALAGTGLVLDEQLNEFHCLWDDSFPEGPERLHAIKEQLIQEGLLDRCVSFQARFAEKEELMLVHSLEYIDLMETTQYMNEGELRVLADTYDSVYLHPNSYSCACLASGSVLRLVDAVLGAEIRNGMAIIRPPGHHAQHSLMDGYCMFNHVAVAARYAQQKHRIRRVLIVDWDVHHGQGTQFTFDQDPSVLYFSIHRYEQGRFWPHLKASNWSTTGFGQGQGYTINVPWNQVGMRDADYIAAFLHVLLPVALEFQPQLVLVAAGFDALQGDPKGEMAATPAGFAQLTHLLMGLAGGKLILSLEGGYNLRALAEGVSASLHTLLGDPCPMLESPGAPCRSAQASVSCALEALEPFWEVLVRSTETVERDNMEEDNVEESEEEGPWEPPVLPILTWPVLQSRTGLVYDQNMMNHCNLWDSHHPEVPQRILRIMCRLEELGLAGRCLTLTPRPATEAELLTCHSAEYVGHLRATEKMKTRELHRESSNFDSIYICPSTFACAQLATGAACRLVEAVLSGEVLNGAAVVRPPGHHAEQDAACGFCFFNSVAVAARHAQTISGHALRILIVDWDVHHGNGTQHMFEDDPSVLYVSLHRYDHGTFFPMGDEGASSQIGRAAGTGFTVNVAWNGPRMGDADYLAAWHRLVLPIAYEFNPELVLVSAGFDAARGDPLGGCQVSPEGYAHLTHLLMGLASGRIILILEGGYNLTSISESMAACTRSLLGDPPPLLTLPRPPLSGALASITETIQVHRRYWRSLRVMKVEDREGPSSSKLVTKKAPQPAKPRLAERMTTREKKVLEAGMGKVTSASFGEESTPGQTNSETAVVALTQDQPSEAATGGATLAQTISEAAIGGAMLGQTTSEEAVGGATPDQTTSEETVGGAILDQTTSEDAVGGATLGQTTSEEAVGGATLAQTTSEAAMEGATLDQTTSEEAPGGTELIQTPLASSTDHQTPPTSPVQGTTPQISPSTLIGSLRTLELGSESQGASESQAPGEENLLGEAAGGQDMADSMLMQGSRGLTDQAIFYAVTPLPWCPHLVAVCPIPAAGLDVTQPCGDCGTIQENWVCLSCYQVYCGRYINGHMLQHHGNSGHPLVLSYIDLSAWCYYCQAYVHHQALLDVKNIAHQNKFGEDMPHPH

Histone deacetylase 3 = Histone deacetylase 3 (Homo sapiens, UniProt O15379); test: Inhibition of recombinant HDAC3 assessed as inhibition of fluorogenic aminocoumarin release from substrate by trypsin-coupled biochemical assay; outline: as §1
Histone deacetylase 1 = Histone deacetylase 1 (Homo sapiens, UniProt Q13547); test: Inhibition of recombinant HDAC1 assessed as inhibition of fluorogenic aminocoumarin release from substrate by trypsin-coupled biochemical assay; outline: as §1
Histone deacetylase 7 = target: T4, Histone deacetylase 7 (Homo sapiens, UniProt Q8WUI4); test: Inhibition of recombinant HDAC7 assessed as inhibition of fluorogenic aminocoumarin release from substrate by trypsin-coupled biochemical assay
T4 sequence (Q8WUI4 whole entry): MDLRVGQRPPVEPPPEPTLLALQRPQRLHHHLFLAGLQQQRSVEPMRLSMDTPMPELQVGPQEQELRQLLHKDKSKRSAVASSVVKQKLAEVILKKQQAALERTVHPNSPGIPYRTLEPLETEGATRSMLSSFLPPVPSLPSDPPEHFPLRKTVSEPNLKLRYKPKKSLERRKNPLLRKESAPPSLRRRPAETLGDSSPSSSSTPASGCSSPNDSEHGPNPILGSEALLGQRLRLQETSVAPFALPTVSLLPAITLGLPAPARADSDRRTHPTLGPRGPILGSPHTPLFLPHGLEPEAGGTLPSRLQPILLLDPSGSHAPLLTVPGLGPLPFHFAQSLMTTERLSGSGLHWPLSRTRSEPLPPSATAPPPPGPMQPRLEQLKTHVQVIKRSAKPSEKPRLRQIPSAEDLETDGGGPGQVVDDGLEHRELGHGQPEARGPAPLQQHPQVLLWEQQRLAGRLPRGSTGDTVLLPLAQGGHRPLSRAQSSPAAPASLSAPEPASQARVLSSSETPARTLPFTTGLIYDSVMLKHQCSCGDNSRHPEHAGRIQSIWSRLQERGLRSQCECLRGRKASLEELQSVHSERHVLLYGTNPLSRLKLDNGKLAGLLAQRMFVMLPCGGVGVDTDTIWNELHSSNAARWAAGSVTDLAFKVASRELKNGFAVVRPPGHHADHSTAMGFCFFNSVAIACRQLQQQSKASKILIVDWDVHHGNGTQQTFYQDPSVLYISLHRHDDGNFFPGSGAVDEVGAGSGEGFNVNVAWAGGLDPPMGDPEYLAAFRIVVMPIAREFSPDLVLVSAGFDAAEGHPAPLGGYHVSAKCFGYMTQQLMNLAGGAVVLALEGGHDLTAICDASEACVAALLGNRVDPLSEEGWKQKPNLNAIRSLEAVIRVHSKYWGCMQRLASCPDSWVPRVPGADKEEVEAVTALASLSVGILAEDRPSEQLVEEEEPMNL

Histone deacetylase 3, sequence (O15379 whole entry): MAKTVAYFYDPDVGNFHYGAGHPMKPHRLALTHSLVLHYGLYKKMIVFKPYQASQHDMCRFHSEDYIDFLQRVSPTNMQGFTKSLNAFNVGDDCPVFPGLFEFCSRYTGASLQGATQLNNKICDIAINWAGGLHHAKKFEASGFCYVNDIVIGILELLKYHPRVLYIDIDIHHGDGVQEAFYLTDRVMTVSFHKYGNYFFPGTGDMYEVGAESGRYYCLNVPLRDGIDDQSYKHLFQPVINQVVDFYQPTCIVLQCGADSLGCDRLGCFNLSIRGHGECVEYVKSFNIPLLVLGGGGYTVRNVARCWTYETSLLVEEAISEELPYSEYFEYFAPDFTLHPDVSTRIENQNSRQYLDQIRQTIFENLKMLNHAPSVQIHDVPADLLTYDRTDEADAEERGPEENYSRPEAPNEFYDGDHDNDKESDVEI
T1 sequence (Q92769 whole entry): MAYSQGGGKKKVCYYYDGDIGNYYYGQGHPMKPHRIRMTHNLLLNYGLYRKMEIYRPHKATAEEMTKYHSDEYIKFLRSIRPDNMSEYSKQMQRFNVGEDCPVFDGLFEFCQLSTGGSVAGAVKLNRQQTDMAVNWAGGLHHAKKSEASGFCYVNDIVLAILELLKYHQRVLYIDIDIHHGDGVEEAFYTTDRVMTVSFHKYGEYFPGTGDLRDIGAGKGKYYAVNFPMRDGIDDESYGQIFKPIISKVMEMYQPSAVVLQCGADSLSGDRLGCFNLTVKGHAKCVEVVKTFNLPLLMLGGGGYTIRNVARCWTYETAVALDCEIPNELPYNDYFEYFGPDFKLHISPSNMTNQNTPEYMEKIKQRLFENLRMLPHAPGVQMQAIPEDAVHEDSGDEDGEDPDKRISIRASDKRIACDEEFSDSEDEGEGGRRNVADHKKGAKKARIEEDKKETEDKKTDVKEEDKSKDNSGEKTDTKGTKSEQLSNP
Histone deacetylase 9, sequence (Q9UKV0 whole entry): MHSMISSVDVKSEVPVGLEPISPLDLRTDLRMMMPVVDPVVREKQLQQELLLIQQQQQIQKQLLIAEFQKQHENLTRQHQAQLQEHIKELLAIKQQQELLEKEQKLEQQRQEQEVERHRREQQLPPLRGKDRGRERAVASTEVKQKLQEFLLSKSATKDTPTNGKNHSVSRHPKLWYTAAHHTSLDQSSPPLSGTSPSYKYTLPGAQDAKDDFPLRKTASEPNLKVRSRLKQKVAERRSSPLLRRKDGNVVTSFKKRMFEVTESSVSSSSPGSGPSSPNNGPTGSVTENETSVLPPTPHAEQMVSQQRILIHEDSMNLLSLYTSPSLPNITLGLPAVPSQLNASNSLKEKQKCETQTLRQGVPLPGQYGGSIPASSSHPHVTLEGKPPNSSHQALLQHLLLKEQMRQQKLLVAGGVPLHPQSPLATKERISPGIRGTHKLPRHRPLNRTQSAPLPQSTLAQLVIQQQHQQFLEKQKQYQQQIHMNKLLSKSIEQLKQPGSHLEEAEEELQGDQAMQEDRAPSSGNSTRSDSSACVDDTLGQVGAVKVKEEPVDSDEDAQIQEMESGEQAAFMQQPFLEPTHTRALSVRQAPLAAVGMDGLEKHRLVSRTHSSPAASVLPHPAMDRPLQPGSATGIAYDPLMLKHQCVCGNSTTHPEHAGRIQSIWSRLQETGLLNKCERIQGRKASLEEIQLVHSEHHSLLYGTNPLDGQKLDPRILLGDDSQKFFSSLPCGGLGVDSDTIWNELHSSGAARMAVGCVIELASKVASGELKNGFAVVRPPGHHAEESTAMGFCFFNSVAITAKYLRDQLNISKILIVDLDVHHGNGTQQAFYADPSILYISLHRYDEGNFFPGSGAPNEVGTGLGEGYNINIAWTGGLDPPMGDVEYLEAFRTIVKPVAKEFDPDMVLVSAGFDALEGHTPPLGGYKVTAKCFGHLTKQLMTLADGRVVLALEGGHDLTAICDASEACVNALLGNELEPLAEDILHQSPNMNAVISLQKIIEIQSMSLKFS
Histone deacetylase 4, sequence (P56524 whole entry): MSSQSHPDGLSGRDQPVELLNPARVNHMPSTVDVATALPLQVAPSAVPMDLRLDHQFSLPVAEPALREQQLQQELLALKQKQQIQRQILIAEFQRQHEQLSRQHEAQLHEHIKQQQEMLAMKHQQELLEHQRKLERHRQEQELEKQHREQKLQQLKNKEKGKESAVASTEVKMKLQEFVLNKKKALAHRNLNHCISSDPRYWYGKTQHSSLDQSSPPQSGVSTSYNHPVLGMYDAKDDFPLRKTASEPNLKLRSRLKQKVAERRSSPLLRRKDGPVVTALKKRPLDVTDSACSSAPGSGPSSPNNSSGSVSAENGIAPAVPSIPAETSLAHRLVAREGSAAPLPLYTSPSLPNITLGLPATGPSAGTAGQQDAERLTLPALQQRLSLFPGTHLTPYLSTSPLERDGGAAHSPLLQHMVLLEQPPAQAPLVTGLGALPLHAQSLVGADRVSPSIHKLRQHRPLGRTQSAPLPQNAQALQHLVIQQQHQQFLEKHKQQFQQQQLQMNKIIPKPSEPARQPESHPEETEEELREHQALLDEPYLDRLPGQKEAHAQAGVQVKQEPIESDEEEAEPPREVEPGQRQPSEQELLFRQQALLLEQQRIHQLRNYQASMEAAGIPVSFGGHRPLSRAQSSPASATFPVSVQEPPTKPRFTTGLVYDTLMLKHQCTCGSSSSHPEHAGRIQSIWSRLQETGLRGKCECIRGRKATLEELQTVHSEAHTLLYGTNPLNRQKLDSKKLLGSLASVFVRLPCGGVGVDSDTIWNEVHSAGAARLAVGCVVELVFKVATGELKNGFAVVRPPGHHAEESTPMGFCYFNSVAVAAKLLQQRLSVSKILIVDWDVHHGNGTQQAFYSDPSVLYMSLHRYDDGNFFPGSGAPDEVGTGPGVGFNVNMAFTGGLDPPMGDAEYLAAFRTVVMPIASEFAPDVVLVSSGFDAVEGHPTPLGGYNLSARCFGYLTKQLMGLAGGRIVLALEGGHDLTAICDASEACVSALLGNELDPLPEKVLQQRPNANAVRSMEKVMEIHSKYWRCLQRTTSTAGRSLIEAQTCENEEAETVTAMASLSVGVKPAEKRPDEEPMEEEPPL
Histone deacetylase 5, sequence (Q9UQL6 whole entry): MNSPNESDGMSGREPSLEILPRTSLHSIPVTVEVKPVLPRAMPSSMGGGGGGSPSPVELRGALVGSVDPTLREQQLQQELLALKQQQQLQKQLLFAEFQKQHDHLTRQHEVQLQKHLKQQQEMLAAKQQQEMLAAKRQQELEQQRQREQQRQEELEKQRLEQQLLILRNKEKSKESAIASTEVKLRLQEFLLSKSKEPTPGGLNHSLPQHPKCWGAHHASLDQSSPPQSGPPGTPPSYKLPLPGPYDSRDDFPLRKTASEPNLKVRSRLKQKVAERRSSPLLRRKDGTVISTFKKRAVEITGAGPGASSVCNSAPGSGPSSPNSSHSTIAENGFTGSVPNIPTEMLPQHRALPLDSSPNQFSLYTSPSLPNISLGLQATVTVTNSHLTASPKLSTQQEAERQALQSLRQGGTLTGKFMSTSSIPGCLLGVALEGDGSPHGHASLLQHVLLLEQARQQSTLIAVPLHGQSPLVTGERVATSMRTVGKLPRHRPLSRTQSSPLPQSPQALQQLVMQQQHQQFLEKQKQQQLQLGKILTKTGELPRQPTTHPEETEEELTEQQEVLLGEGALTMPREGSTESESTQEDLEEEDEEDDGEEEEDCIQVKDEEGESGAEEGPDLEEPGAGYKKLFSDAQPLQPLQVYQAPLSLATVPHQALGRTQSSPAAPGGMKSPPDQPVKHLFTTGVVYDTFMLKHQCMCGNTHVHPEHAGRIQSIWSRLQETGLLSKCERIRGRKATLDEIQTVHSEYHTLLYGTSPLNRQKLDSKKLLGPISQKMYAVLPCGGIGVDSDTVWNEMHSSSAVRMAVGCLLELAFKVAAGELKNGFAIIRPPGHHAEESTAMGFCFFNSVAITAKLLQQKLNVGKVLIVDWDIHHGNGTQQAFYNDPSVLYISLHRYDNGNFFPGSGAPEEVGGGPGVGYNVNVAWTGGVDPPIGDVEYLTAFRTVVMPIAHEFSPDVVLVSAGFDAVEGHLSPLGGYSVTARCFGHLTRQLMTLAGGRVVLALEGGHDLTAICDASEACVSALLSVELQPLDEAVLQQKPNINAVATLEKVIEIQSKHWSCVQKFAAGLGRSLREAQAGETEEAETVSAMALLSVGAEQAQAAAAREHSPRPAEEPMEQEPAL
Histone deacetylase 1, sequence (Q13547 whole entry): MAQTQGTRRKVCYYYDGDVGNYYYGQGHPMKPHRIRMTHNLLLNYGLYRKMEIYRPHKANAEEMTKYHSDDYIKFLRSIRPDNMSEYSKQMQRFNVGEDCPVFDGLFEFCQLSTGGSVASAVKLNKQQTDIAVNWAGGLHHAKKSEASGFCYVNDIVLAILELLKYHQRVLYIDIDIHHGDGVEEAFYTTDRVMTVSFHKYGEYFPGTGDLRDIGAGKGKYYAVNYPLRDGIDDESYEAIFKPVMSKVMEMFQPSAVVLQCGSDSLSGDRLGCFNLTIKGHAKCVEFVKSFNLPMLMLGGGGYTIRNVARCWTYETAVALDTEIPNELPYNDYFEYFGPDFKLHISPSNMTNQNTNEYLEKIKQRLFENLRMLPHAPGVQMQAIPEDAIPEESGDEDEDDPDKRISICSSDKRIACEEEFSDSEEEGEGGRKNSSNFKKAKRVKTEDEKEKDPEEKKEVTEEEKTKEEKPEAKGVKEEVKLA

Row | Structure (SMILES) | IC50 (Histone deacetylase 9) | IC50 (Histone deacetylase 5) | IC50 (Histone deacetylase 2 [1]) | IC50 (Histone deacetylase 4) | inhibition (Histone deacetylase 2 [2]) | IC50 (Histone deacetylase 8) | IC50 [3] | IC50 (Histone deacetylase 3) | IC50 (Histone deacetylase 1) | IC50 (Histone deacetylase 7)
1 | Cc1cc(=O)[nH]c(SCC(=O)c2ccc(NC(=O)c3ccccc3)cc2)n1 | > 100 µM | > 100 µM | > 100 µM | > 100 µM | – | > 100 µM | 10.8 µM | > 100 µM | > 100 µM | > 100 µM
2 | COc1ccc(C(=O)CSc2nc(C)cc(O)n2)cc1 | > 100 µM | > 100 µM | > 100 µM | > 100 µM | – | > 100 µM | 60.9 µM | > 100 µM | > 100 µM | > 100 µM
3 | Cc1cc(=O)[nH]c(SCC(=O)c2ccc3c(c2)OCCO3)n1 | > 100 µM | > 100 µM | > 100 µM | > 100 µM | – | > 100 µM | > 100 µM | > 100 µM | > 100 µM | > 100 µM
4 | CCOC(=O)CC(=O)CSc1nc(C)cc(O)n1 | > 100 µM | 48.6 µM | 69.3 µM | > 100 µM | – | > 100 µM | 7.2 µM | 40 µM | 77.2 µM | > 100 µM
5 | Cc1cc(O)nc(SCC(=O)c2cccs2)n1 | > 100 µM | > 100 µM | > 100 µM | > 100 µM | – | > 100 µM | 24.8 µM | > 100 µM | > 100 µM | > 100 µM

The remaining lines, values ahead:

Row | IC50 (Histone deacetylase 9) | IC50 (Histone deacetylase 5) | IC50 (Histone deacetylase 2 [1]) | IC50 (Histone deacetylase 4) | inhibition (Histone deacetylase 2 [2]) | IC50 (Histone deacetylase 8) | IC50 [3] | IC50 (Histone deacetylase 3) | IC50 (Histone deacetylase 1) | IC50 (Histone deacetylase 7) | Structure (SMILES)
6 | 74.1 µM | 27.9 µM | 18.9 µM | 32.5 µM | Active | 23.9 µM | 11.2 µM | 15.2 µM | 16.4 µM | – | CC(=O)Nc1ccc(C(=O)CSc2nc(C)cc(O)n2)cc1
7 | > 100 µM | > 100 µM | > 100 µM | > 100 µM | – | > 100 µM | > 100 µM | > 100 µM | > 100 µM | > 100 µM | CC(=O)Nc1ccc(CSc2nc(C)cc(O)n2)cc1
